Experimental data from ChEMBL document CHEMBL1122659, “Synthesis of some phosphonates with antiherpetic activity” (1984).
Converted amounts (≈) assume the structure as drawn. The source made the active and inactive calls. The rule behind the calls is not given here.

Experiments:
Oryctolagus cuniculus = species: Oryctolagus cuniculus; experiment: In vitro ability to inhibit the herpes HSV-2 virus; Inactive; type: functional, organism-based; settings: herpes simplex virus
[1] = In vitro ability to inhibit the herpes HSV-2 virus; type: functional, herpes simplex virus; settings: Oryctolagus cuniculus
Mus musculus [2] = species: Mus musculus; experiment: Percent survival rate of mice infected intravaginally with herpes simplex virus type 2 at daily dosage of 2.5%(treatment initiated 4-h postinfection and continued for 7 days); type: functional
Summary of the method: (§1)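 Mice infected intravaginally with HSV-2. Test agent suspended in gum tragacanth and applied intravaginally. Survival recorded.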

Mus musculus [3] = species: Mus musculus; experiment: Average survival rate of mice infected intravaginally with herpes simplex virus type 2 at daily dosage of 5%(treatment initiated 4-h postinfection and continued for 7 days); type: functional; summary of the method: as §1
Mus musculus [4] = species: Mus musculus; experiment: Percent survival rate of mice infected intravaginally with herpes simplex virus type 2 at daily dosage of 5%(treatment initiated 4-h postinfection and continued for 7 days); type: functional; summary of the method: as §1
Mus musculus [5] = species: Mus musculus; experiment: Percent survival rate of mice infected intravaginally with herpes simplex virus type 2 at daily dosage of 10%(treatment initiated 4-h postinfection and continued for 7 days); type: functional; summary of the method: as §1
Mus musculus [6] = species: Mus musculus; experiment: Average survival rate of mice infected intravaginally with herpes simplex virus type 2 at daily dosage of 10%(treatment initiated 4-h postinfection and continued for 7 days); type: functional; summary of the method: as §1
Mus musculus [7] = species: Mus musculus; experiment: Average survival rate of mice infected intravaginally with herpes simplex virus type 2 with placebo (treatment initiated 4-h postinfection and continued for 7 days)
Cavia porcellus [8] = species: Cavia porcellus; experiment: Effect of compound in a vanishing cream base on the development of Herpetic vesicles in Guinea pigs infected intradermally with Herpesvirus Hominis, Type 1, AA strain and the virus titer was determined at 5% conc. on day 4; type: functional
Cavia porcellus [9] = species: Cavia porcellus; experiment: Effect of compound in a vanishing cream base on the development of Herpetic vesicles in Guinea pigs infected intradermally with Herpesvirus Hominis, Type 1, AA strain and the virus titer was determined at 10% conc. on day 5; type: functional
Cavia porcellus [10] = species: Cavia porcellus; experiment: Effect of compound in a vanishing cream base on the development of Herpetic vesicles in Guinea pigs infected intradermally with Herpesvirus Hominis, Type 1, AA strain and the virus titer was determined at 5% conc. on day 2; type: functional
Cavia porcellus [11] = species: Cavia porcellus; experiment: Effect on the development of Herpetic vesicles in Guinea pigs infected intradermally with Herpes virus Hominis, Type 1,AA strain on day 3 at 5 % concentration; type: functional
Summary of the method: (§2)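 Albino Hartley guinea pigs (350–400 g) were infected intradermally with 0.05 mL undiluted HSV-1 AA strain, delivered by vaccination gun into a 12 mm marked area on an epilated flank. Topical cream treatment followed. Vesicle development was scored daily.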

Cavia porcellus [12] = species: Cavia porcellus; experiment: Effect of compound in a vanishing cream base on the development of Herpetic vesicles in Guinea pigs infected intradermally with Herpesvirus Hominis, Type 1, AA strain and the virus titer was determined at 10% conc. on day 1; type: functional
Cavia porcellus [13] = species: Cavia porcellus; experiment: Effect of compound in a vanishing cream on the development of Herpetic vesicles in Guinea pigs infected intradermally with Herpes virus Hominis, Type 1,AA strain on day 3 at 5 % concentration; type: functional
Summary of the method: (§3)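 Albino Hartley guinea pigs (350–400 g) were infected intradermally with 0.05 mL undiluted HSV-1 AA strain, delivered by vaccination gun into a 12 mm circle on an epilated flank. Test agent was applied as a topical cream starting 24 h postinfection. Lesions were scored daily for mean vesicle score over days 1–5.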

Cavia porcellus [14] = species: Cavia porcellus; experiment: Effect on the growth of Herpes simplex Type 1 on the skin of Guinea pigs infected intradermally on day 4 at 5 % concentration; type: functional
Summary of the method: (§4)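 Guinea pigs (Hartley, 350–400 g) were infected intradermally on an epilated flank with undiluted HSV-1 AA strain and treated with topical cream. Supernatants of lesion skin scrapings were diluted 10⁻¹ to 10⁻⁸ and titered by plaque assay on BSC-1 monolayers in triplicate: 1 h adsorption at 37 °C, agarose overlay, 4 days at 37 °C, formalin fixation, crystal violet staining, plaques counted.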

Cavia porcellus [15] = species: Cavia porcellus; experiment: Effect on the growth of Herpes simplex Type 1 on the skin of Guinea pigs infected intradermally on day 3 at 5 % concentration; type: functional; summary of the method: as §4
Cavia porcellus [16] = species: Cavia porcellus; experiment: Effect of compound in a vanishing cream on the development of Herpetic vesicles in Guinea pigs infected intradermally with Herpes virus Hominis, Type 1,AA strain on day 5 at 10 % concentration; type: functional; summary of the method: as §3
Cavia porcellus [17] = species: Cavia porcellus; experiment: Effect of compound in a vanishing cream base on the development of Herpetic vesicles in Guinea pigs infected intradermally with Herpesvirus Hominis, Type 1, AA strain and the virus titer was determined at 10% conc. on day 3; type: functional
Cavia porcellus [18] = species: Cavia porcellus; experiment: Effect of compound in a vanishing cream base on the development of Herpetic vesicles in Guinea pigs infected intradermally with Herpesvirus Hominis, Type 1, AA strain and the virus titer was determined at 5% conc. on day 1; type: functional
Cavia porcellus [19] = species: Cavia porcellus; experiment: Effect of compound in a vanishing cream on the development of Herpetic vesicles in Guinea pigs infected intradermally with Herpes virus Hominis, Type 1,AA strain on day 2 at 5 % concentration; type: functional; summary of the method: as §3
Cavia porcellus [20] = species: Cavia porcellus; experiment: Effect of compound in a vanishing cream on the development of Herpetic vesicles in Guinea pigs infected intradermally with Herpes virus Hominis, Type 1,AA strain on day 2 at 10 % concentration; type: functional; summary of the method: as §3
Cavia porcellus [21] = species: Cavia porcellus; experiment: Effect of compound in a vanishing cream on the development of Herpetic vesicles in Guinea pigs infected intradermally with Herpes virus Hominis, Type 1,AA strain on day 5 at 5% concentration; type: functional; summary of the method: as §3
Cavia porcellus [22] = species: Cavia porcellus; experiment: Effect of compound in a vanishing cream on the development of Herpetic vesicles in Guinea pigs infected intradermally with Herpes virus Hominis, Type 1,AA strain on day 1 at 5 % concentration; type: functional; summary of the method: as §3
Cavia porcellus [23] = species: Cavia porcellus; experiment: Effect of compound in a vanishing cream on the development of Herpetic vesicles in Guinea pigs infected intradermally with Herpes virus Hominis, Type 1,AA strain on day 4 at 5 % concentration; type: functional; summary of the method: as §3
Cavia porcellus [24] = species: Cavia porcellus; experiment: Effect on the growth of Herpes simplex Type 1 on the skin of Guinea pigs infected intradermally on day 1 at 5 % concentration; type: functional; summary of the method: as §4
Cavia porcellus [25] = species: Cavia porcellus; experiment: Effect on the development of Herpetic vesicles in Guinea pigs infected intradermally with Herpes virus Hominis, Type 1,AA strain on day 1 at 5 % concentration; type: functional; summary of the method: as §2
Cavia porcellus [26] = species: Cavia porcellus; experiment: Effect on the growth of Herpes simplex Type 1 on the skin of Guinea pigs infected intradermally on day 2 at 5 % concentration; type: functional; summary of the method: as §4
Cavia porcellus [27] = species: Cavia porcellus; experiment: Effect on the development of Herpetic vesicles in Guinea pigs infected intradermally with Herpes virus Hominis, Type 1,AA strain on day 2 at 5 % concentration; type: functional; summary of the method: as §2
Cavia porcellus [28] = species: Cavia porcellus; experiment: Effect of compound in a vanishing cream base on the development of Herpetic vesicles in Guinea pigs infected intradermally with Herpesvirus Hominis, Type 1, AA strain and the virus titer was determined at 10% conc. on day 2; type: functional
Cavia porcellus [29] = species: Cavia porcellus; experiment: Effect of compound in a vanishing cream on the development of Herpetic vesicles in Guinea pigs infected intradermally with Herpes virus Hominis, Type 1,AA strain on day 1 at 10 % concentration; type: functional; summary of the method: as §3
Cavia porcellus [30] = species: Cavia porcellus; experiment: Effect of compound in a vanishing cream on the development of Herpetic vesicles in Guinea pigs infected intradermally with Herpes virus Hominis, Type 1,AA strain on day 3 at 10 % concentration; type: functional; summary of the method: as §3
Cavia porcellus [31] = species: Cavia porcellus; experiment: Effect of compound in a vanishing cream on the development of Herpetic vesicles in Guinea pigs infected intradermally with Herpes virus Hominis, Type 1,AA strain on day 4 at 10 % concentration; type: functional; summary of the method: as §3

In the case of `COc1ccc(OCCCCCCP(=O)(O)O)c(Cl)c1`, the MIC (Oryctolagus cuniculus) is reported as “inactive”.
For `CCOP(=O)(CCCCCCCOc1ccc(OC)cc1Cl)OCC`, the MIC (Oryctolagus cuniculus) was “inactive”.
In the case of `CCOP(=O)(CCCCCCOc1ccc(Br)cc1)OCC`, the MIC (Oryctolagus cuniculus) is reported as “inactive”.
In the case of `CCOP(=O)(CCCCCCOc1c(OC)cccc1OC)OCC`, the MIC (Oryctolagus cuniculus) is reported as “inactive”.
In the case of `CCOP(=O)(OCC)C(CCCCCCOc1ccc(OC)cc1Cl)C(C)=O` (configuration not stated), the MIC [1] is reported as 6 µg/mL (≈ 13.8 µM).
With `CCOC(=O)C(CCCCCCOc1ccc(OC)cc1Cl)P(=O)(OCC)OCC` (configuration not stated) the Survival (Mus musculus [2]) was 10%, the Average survival (Mus musculus [3]) was over 7.3 days and the Survival (Mus musculus [4]) was 10%. It also gave a Survival (Mus musculus [5]) of 20%, an MIC [1] of 3 µg/mL (≈ 6.45 µM) and an Average survival (Mus musculus [6]) of over 8.7 days. It also gave an Average survival (Mus musculus [7]) of over 8.1 days.
With `CCOP(=O)(CCCCOc1ccc(OC)cc1Cl)OCC` the MIC (Oryctolagus cuniculus) was “inactive”.
Work on `CCOP(=O)(CCCCCCOc1c(Cl)cccc1Cl)OCC` yielded an MIC [1] of 12 µg/mL (≈ 31.3 µM).
For `CCOP(=O)(CCOc1ccc(O)cc1)OCC`, the MIC (Oryctolagus cuniculus) was “inactive”.
In the case of `CCOP(=O)(CCCCCCOc1ccc(OC)cc1Cl)OCC` [FOSARILATE], the “Log TCID50/mg” value (Cavia porcellus [8]) is reported as under 1.25, the “Log TCID50/mg” value (Cavia porcellus [9]) is reported as under 1.25 and the “Log TCID50/mg” value (Cavia porcellus [10]) is reported as under 1.41. For the same molecule, the Mean vesicle score (Cavia porcellus [11]) was 0.5, the “Log TCID50/mg” value (Cavia porcellus [12]) was 3.18 and the Mean vesicle score (Cavia porcellus [13]) was 0.75. For the same molecule, the Log geometric mean (Cavia porcellus [14]) was 0.76 pfu mg-1, the Log geometric mean (Cavia porcellus [15]) was 0.79 pfu mg-1 and the Mean vesicle score (Cavia porcellus [16]) was 1.1. For the same molecule, the “Log TCID50/mg” value (Cavia porcellus [17]) was under 1.6, the “Log TCID50/mg” value (Cavia porcellus [18]) was 3.94 and the Survival (Mus musculus [2]) was 30%. The Average survival (Mus musculus [3]) was over 10.5 days, the Mean vesicle score (Cavia porcellus [19]) was 1.17 and the Mean vesicle score (Cavia porcellus [20]) was 0.83. It also gave a Survival (Mus musculus [4]) of 50%, a Mean vesicle score (Cavia porcellus [21]) of 0.67 and a Mean vesicle score (Cavia porcellus [22]) of 0.75. For the same molecule, the Mean vesicle score (Cavia porcellus [23]) was 1, the Log geometric mean (Cavia porcellus [24]) was 4.23 pfu mg-1 and the Mean vesicle score (Cavia porcellus [25]) was 0.5. The Log geometric mean (Cavia porcellus [26]) was 0.96 pfu mg-1, the Survival (Mus musculus [5]) was 60% and the Mean vesicle score (Cavia porcellus [27]) was 0.75. The “Log TCID50/mg” value (Cavia porcellus [28]) was under 1.34, the MIC [1] was 3 µg/mL (≈ 7.92 µM) and the Average survival (Mus musculus [6]) was over 11.3 days. It also gave a Mean vesicle score (Cavia porcellus [29]) of 0.67, a Mean vesicle score (Cavia porcellus [30]) of 0.91 and a Mean vesicle score (Cavia porcellus [31]) of 0.92.
With `CCOP(=O)(OCC)C(CCCCCCCCOc1ccc(OC)cc1Cl)C(C)=O` (configuration not stated) the MIC [1] was 6 µg/mL (≈ 13 µM).
`CCOP(=O)(OCC)C(CCCCCOc1ccc(OC)cc1Cl)C(C)=O` (configuration not stated) showed an MIC [1] of 6 µg/mL (≈ 14.3 µM).
